Measured values taken from ChEMBL document CHEMBL4118033, “Total Synthesis, Configuration Assignment, and Cytotoxic Activity Evaluation of Protulactone A” (J Nat Prod, 2017).
The source made the active and inactive calls.

Columns and labels:
Assay type in all cases: functional, cell-based
MOLT-4 = assay: Antiproliferative activity against human MOLT4 cells at 10 uM incubated for 48 hrs by sulforhodamine B assay
Summary of the method: (§1)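 Run by the NCI Developmental Therapeutics Program (Division of Cancer Treatment and Diagnosis) as part of the NCI60 human tumour cell line panel screen. Each compound was tested at a single dose of 10 μM. Results are reported as one-dose mean graphs.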

SK-MEL-28 = assay: Antiproliferative activity against human SK-MEL-28 cells at 10 uM incubated for 48 hrs by sulforhodamine B assay; summary of the method: as §1
RXF 393 = assay: Antiproliferative activity against human RXF393 cells at 10 uM incubated for 48 hrs by sulforhodamine B assay; summary of the method: as §1
SK-MEL-2 = assay: Antiproliferative activity against human SK-MEL-2 cells at 10 uM incubated for 48 hrs by sulforhodamine B assay; summary of the method: as §1
SF-539 = assay: Antiproliferative activity against human SF539 cells at 10 uM incubated for 48 hrs by sulforhodamine B assay; summary of the method: as §1
HCT-15 = assay: Antiproliferative activity against human HCT15 cells at 10 uM incubated for 48 hrs by sulforhodamine B assay; summary of the method: as §1
NCI-H23 = assay: Antiproliferative activity against human NCI-H23 cells at 10 uM incubated for 48 hrs by sulforhodamine B assay; summary of the method: as §1
KM12 = assay: Antiproliferative activity against human KM12 cells at 10 uM incubated for 48 hrs by sulforhodamine B assay; summary of the method: as §1
OVCAR-5 = assay: Antiproliferative activity against human OVCAR5 cells at 10 uM incubated for 48 hrs by sulforhodamine B assay; summary of the method: as §1
SK-OV-3 = assay: Antiproliferative activity against human SKOV3 cells at 10 uM incubated for 48 hrs by sulforhodamine B assay; summary of the method: as §1
ACHN = assay: Antiproliferative activity against human ACHN cells at 10 uM incubated for 48 hrs by sulforhodamine B assay; summary of the method: as §1
SNB-19 = assay: Antiproliferative activity against human SNB19 cells at 10 uM incubated for 48 hrs by sulforhodamine B assay; summary of the method: as §1
UACC-62 = assay: Antiproliferative activity against human UACC62 cells at 10 uM incubated for 48 hrs by sulforhodamine B assay
Summary of the method: (§2)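 Run by the NCI Developmental Therapeutics Program (Division of Cancer Treatment and Diagnosis) as part of the NCI60 human tumour cell line panel. Each compound was tested in vitro at a single dose of 10 μM, and the data are reported as one-dose mean graphs across the panel.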

Hs-578T = assay: Antiproliferative activity against human Hs 578T cells at 10 uM incubated for 48 hrs by sulforhodamine B assay; summary of the method: as §1
HCT-116 = assay: Antiproliferative activity against human HCT116 cells at 10 uM incubated for 48 hrs by sulforhodamine B assay; summary of the method: as §1
MDA-MB-468 = assay: Antiproliferative activity against human MDA-MB-468 cells at 10 uM incubated for 48 hrs by sulforhodamine B assay; summary of the method: as §1
DU-145 = assay: Antiproliferative activity against human DU145 cells at 10 uM incubated for 48 hrs by sulforhodamine B assay; summary of the method: as §1
T47D = assay: Antiproliferative activity against human T47D cells at 10 uM incubated for 48 hrs by sulforhodamine B assay; summary of the method: as §2
MCF7 = assay: Antiproliferative activity against human MCF7 cells at 10 uM incubated for 48 hrs by sulforhodamine B assay; summary of the method: as §1
OVCAR-4 = assay: Antiproliferative activity against human OVCAR4 cells at 10 uM incubated for 48 hrs by sulforhodamine B assay; summary of the method: as §1
SR = assay: Antiproliferative activity against human SR cells at 10 uM incubated for 48 hrs by sulforhodamine B assay; summary of the method: as §2
UACC-257 = assay: Antiproliferative activity against human UACC257 cells at 10 uM incubated for 48 hrs by sulforhodamine B assay; summary of the method: as §2
SF-268 = assay: Antiproliferative activity against human SF268 cells at 10 uM incubated for 48 hrs by sulforhodamine B assay; summary of the method: as §1
HOP-62 = assay: Antiproliferative activity against human HOP62 cells at 10 uM incubated for 48 hrs by sulforhodamine B assay; summary of the method: as §1
IGROV-1 = assay: Antiproliferative activity against human IGROV1 cells at 10 uM incubated for 48 hrs by sulforhodamine B assay; summary of the method: as §1
SNB-75 = assay: Antiproliferative activity against human SNB75 cells at 10 uM incubated for 48 hrs by sulforhodamine B assay; summary of the method: as §2
NCI-H226 = assay: Antiproliferative activity against human NCI-H226 cells at 10 uM incubated for 48 hrs by sulforhodamine B assay; summary of the method: as §1
SN12C = assay: Antiproliferative activity against human SN12C cells at 10 uM incubated for 48 hrs by sulforhodamine B assay; summary of the method: as §1
TK-10 = assay: Antiproliferative activity against human TK10 cells at 10 uM incubated for 48 hrs by sulforhodamine B assay; summary of the method: as §2
786-0 = assay: Antiproliferative activity against human 786-0 cells at 10 uM incubated for 48 hrs by sulforhodamine B assay; summary of the method: as §1
SW-620 = assay: Antiproliferative activity against human SW620 cells at 10 uM incubated for 48 hrs by sulforhodamine B assay; summary of the method: as §2
PC-3 = assay: Antiproliferative activity against human PC3 cells at 10 uM incubated for 48 hrs by sulforhodamine B assay; summary of the method: as §1
A549 = assay: Antiproliferative activity against human A549/ATCC cells at 10 uM incubated for 48 hrs by sulforhodamine B assay; summary of the method: as §1
LOX IMVI = assay: Antiproliferative activity against human LOXIMVI cells at 10 uM incubated for 48 hrs by sulforhodamine B assay; summary of the method: as §1
A498 = assay: Antiproliferative activity against human A498 cells at 10 uM incubated for 48 hrs by sulforhodamine B assay; summary of the method: as §1
UO-31 = assay: Antiproliferative activity against human UO31 cells at 10 uM incubated for 48 hrs by sulforhodamine B assay; summary of the method: as §2
OVCAR-3 = assay: Antiproliferative activity against human OVCAR3 cells at 10 uM incubated for 48 hrs by sulforhodamine B assay; summary of the method: as §1
U-251 = assay: Antiproliferative activity against human U251 cells at 10 uM incubated for 48 hrs by sulforhodamine B assay; summary of the method: as §2
NCI-H522 = assay: Antiproliferative activity against human NCI-H522 cells at 10 uM incubated for 48 hrs by sulforhodamine B assay; summary of the method: as §1
OVCAR-8 = assay: Antiproliferative activity against human OVCAR8 cells at 10 uM incubated for 48 hrs by sulforhodamine B assay; summary of the method: as §1
EKVX = assay: Antiproliferative activity against human EKVX cells at 10 uM incubated for 48 hrs by sulforhodamine B assay; summary of the method: as §1
NCI-H460 = assay: Antiproliferative activity against human NCI-H460 cells at 10 uM incubated for 48 hrs by sulforhodamine B assay; summary of the method: as §1
HOP-92 = assay: Antiproliferative activity against human HOP92 cells at 10 uM incubated for 48 hrs by sulforhodamine B assay; summary of the method: as §1
M14 = assay: Antiproliferative activity against human M14 cells at 10 uM incubated for 48 hrs by sulforhodamine B assay; summary of the method: as §1
RPMI-8226 = assay: Antiproliferative activity against human RPMI8226 cells at 10 uM incubated for 48 hrs by sulforhodamine B assay; summary of the method: as §1
HCC 2998 = assay: Antiproliferative activity against human HCC2998 cells at 10 uM incubated for 48 hrs by sulforhodamine B assay; summary of the method: as §1

Measured: Activity

CC(=O)O[C@H](C)[C@H]1O[C@H]2CC(=O)O[C@H]2[C@@H]1O
inactive: all assays above
